Common to all, as to assay type: functional
The subject of one assay is Streptococcus. In words: Antimicrobial activity against hemolytic Streptococcus Group B CMCC 32210 by broth microdilution method. The essentials:
(§1)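 Two-fold broth microdilution in Mueller-Hinton broth. Compound in DMSO added to bacterial culture at 5 × 10^5 cells/ml, starting at 64 µg/ml, then serially doubled down. Incubated at 37 °C overnight and read as OD600. MIC taken as the minimum inhibitory concentration, obtained in at least two independent experiments.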
In general terms: Dilution methods test growth across graded concentrations, often in twofold steps.

The test system of assay [1] is Staphylococcus aureus. In words: Antimicrobial activity against methicillin-resistant Staphylococcus aureus ATCC 43300 by broth microdilution method. The essentials: (§2)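 Two-fold serial dilution in Mueller-Hinton broth, starting at 64 µg/ml. Compound was added as a DMSO solution to bacterial culture at 5 × 10^5 cells/ml, then double-diluted. Plates were incubated overnight at 37 °C and OD600 was read. MIC was taken from at least two independent experiments.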

Assay [2] relates to Staphylococcus epidermidis. In words: Antimicrobial activity against Staphylococcus epidermidis ATCC 12228 by broth microdilution method. An outline of the steps: as §1
In the next assay the test system is Pseudomonas aeruginosa. In words: Antimicrobial activity against Pseudomonas aeruginosa ATCC 27853 by broth microdilution method. The essentials: as §1
A further assay concerns Escherichia coli. In words: Antimicrobial activity against Escherichia coli ATCC 25922 by broth microdilution method. The essentials: as §1
The next assay deals with Enterococcus faecalis. In words: Antimicrobial activity against Enterococcus faecalis ATCC 29212 by broth microdilution method. An outline of the steps: as §1
The subject of assay [3] is Staphylococcus aureus. In words: Antimicrobial activity against Staphylococcus aureus ATCC 25923 by broth microdilution method. The essentials: as §1
Assay [4] relates to Salmonella enterica subsp. enterica serovar Paratyphi B. In words: Antimicrobial activity against Salmonella paratyphi B CMCC 50094 by broth microdilution method. The essentials: as §2
In another assay the test system is Candida albicans. In words: Antifungal activity against Candida albicans ATCC 10231 by broth microdilution method.

Molecules are shown by their SMILES. ≈ marks a conversion by molar mass, not a printed value.

Consider nine compounds from ChEMBL document CHEMBL1828603, “Synthesis, antimicrobial activity and possible mechanism of action of 9-bromo-substituted indolizinoquinoline-5,12-dione derivatives” (2011).

What is called MIC is the lowest concentration found to suppress growth. Low values mean a more susceptible organism, high ones a less susceptible organism. As to `CC1(C)S[C@@H]2[C@H](NC(=O)Cc3ccccc3)C(=O)N2[C@H]1C(=O)O` [PENICILLIN G], the MIC against Streptococcus was < 0.031 µg/mL; with Staphylococcus aureus [1], > 64 µg/mL; in [2], 16 µg/mL (≈ 47.8 µM); in the assay on Pseudomonas aeruginosa, > 64 µg/mL; with Escherichia coli, 64 µg/mL (≈ 191 µM); against Enterococcus faecalis, 2 µg/mL (≈ 5.98 µM). In addition, the results for the minimum inhibitory concentration (MIC) (with Staphylococcus aureus [3]; in [4]) were < 0.031 µg/mL and 2 µg/mL (≈ 5.98 µM), respectively.

Consider `O=C1c2cccnc2C(=O)c2c1c(C(=O)NCCN1CCCC1)c1ccc(Br)cn21`, for which the MIC against Streptococcus is 0.5 µg/mL (≈ 1.07 µM); against Staphylococcus aureus [1] it was 4 µg/mL (≈ 8.56 µM); in the assay with Candida albicans it was > 64 µg/mL; in assay [2], 1 µg/mL (≈ 2.14 µM); against Pseudomonas aeruginosa it was > 64 µg/mL; against Escherichia coli it was > 64 µg/mL. Also, the minimal inhibitory concentration (MIC) in the assay with Enterococcus faecalis is 2 µg/mL (≈ 4.28 µM); in the assay with Staphylococcus aureus [3], 4 µg/mL (≈ 8.56 µM); in [4], > 64 µg/mL.

Turning to `O=C1c2cccnc2C(=O)c2c1c(C(=O)N1CCOCC1)c1ccc(Br)cn21`, the minimum inhibitory concentration (MIC) against Streptococcus is 16 µg/mL (≈ 36.3 µM); against Staphylococcus aureus [1] it was 64 µg/mL (≈ 145 µM); in the assay on Candida albicans, > 64 µg/mL; in [2], 32 µg/mL (≈ 72.7 µM); against Pseudomonas aeruginosa, > 64 µg/mL; in the assay with Escherichia coli, > 64 µg/mL. The minimal inhibitory concentration (MIC) against Enterococcus faecalis is > 64 µg/mL; with Staphylococcus aureus [3], 16 µg/mL (≈ 36.3 µM); in assay [4], > 64 µg/mL.

As for `CCN(CC)CCCNC(=O)c1c2c(n3cc(Br)ccc13)C(=O)c1ncccc1C2=O`, the MIC in the assay on Streptococcus is 1 µg/mL (≈ 2.07 µM); with Staphylococcus aureus [1], 8 µg/mL (≈ 16.6 µM); against Candida albicans, > 64 µg/mL; in assay [2], 4 µg/mL (≈ 8.28 µM); in the assay on Pseudomonas aeruginosa it was > 64 µg/mL; in the assay on Escherichia coli it was > 64 µg/mL. Moreover, the figures for the MIC (in the assay on Enterococcus faecalis; against Staphylococcus aureus [3]; in assay [4]) were 4 µg/mL (≈ 8.28 µM), 8 µg/mL (≈ 16.6 µM) and > 64 µg/mL, respectively.

Turning to `O=C1c2cccnc2C(=O)c2c1c(C(=O)NCCCN1CCOCC1)c1ccc(Br)cn21`, the MIC in the assay with Streptococcus is 1 µg/mL (≈ 2.01 µM); in the assay with Staphylococcus aureus [1] it was 4 µg/mL (≈ 8.04 µM); in the assay with Candida albicans, > 64 µg/mL; in assay [2], 4 µg/mL (≈ 8.04 µM); against Pseudomonas aeruginosa it was > 64 µg/mL; in the assay on Escherichia coli it was > 64 µg/mL. Besides, the MIC in the assay with Enterococcus faecalis was 4 µg/mL (≈ 8.04 µM); against Staphylococcus aureus [3], 8 µg/mL (≈ 16.1 µM); in [4], > 64 µg/mL.

Regarding `CN1CCN(C(=O)c2c3c(n4cc(Br)ccc24)C(=O)c2ncccc2C3=O)CC1`, the minimum inhibitory concentration (MIC) in the assay with Streptococcus is 8 µg/mL (≈ 17.6 µM); in the assay with Staphylococcus aureus [1], 32 µg/mL (≈ 70.6 µM); against Candida albicans, > 64 µg/mL; in [2], 32 µg/mL (≈ 70.6 µM); in the assay with Pseudomonas aeruginosa, > 64 µg/mL; against Escherichia coli, > 64 µg/mL. Further, the MIC in the assay with Enterococcus faecalis is > 64 µg/mL; with Staphylococcus aureus [3], 16 µg/mL (≈ 35.3 µM); in assay [4], > 64 µg/mL.

As for `CN(C)CCNC(=O)c1c2c(n3cc(Br)ccc13)C(=O)c1ncccc1C2=O`, the minimum inhibitory concentration (MIC) was 0.5 µg/mL (≈ 1.13 µM) with Streptococcus; 4 µg/mL (≈ 9.06 µM) against Staphylococcus aureus [1]; > 64 µg/mL in the assay on Candida albicans; 2 µg/mL (≈ 4.53 µM) in assay [2]; > 64 µg/mL in the assay on Pseudomonas aeruginosa; > 64 µg/mL in the assay with Escherichia coli. The MIC in the assay on Enterococcus faecalis is 1 µg/mL (≈ 2.27 µM); against Staphylococcus aureus [3] it was 4 µg/mL (≈ 9.06 µM); in assay [4] it was > 64 µg/mL.

Regarding `O=C1c2cccnc2C(=O)c2c1c(C(=O)OCCN1CCCCC1)c1ccc(Br)cn21`, the minimal inhibitory concentration (MIC) against Streptococcus is 0.031 µg/mL (≈ 0.0643 µM); against Staphylococcus aureus [1], 0.5 µg/mL (≈ 1.04 µM); with Candida albicans, > 64 µg/mL; in assay [2], 0.063 µg/mL (≈ 0.131 µM); in the assay with Pseudomonas aeruginosa it was > 64 µg/mL; with Escherichia coli it was 4 µg/mL (≈ 8.29 µM). In addition, the MIC was 0.031 µg/mL (≈ 0.0643 µM) in the assay on Enterococcus faecalis, 0.063 µg/mL (≈ 0.131 µM) with Staphylococcus aureus [3] and 16 µg/mL (≈ 33.2 µM) in [4].

In the case of `CC(=O)N1CCN(C(=O)c2c3c(n4cc(Br)ccc24)C(=O)c2ncccc2C3=O)CC1`, the minimal inhibitory concentration (MIC) is 16 µg/mL (≈ 33.2 µM) against Streptococcus; > 64 µg/mL against Staphylococcus aureus [1]; > 64 µg/mL with Candida albicans; > 64 µg/mL in assay [2]; > 64 µg/mL against Pseudomonas aeruginosa; > 64 µg/mL with Escherichia coli. Also, the results for the MIC (in the assay with Enterococcus faecalis; in the assay on Staphylococcus aureus [3]; in assay [4]) were > 64 µg/mL, 64 µg/mL (≈ 133 µM) and > 64 µg/mL, respectively.
